Experimental findings from the RNAGym collection of RNA variant scans (doi:10.1126/science.aae0568) are described below.

B1: tRNA (parent)
chain: GUUCCGUUGGCGUAAUGGUAACGCGUCUCCCUCCUAAGGAGAAGACUGCGGGUUCGAGUCCCGUACGGAACG

Variants at the floor of the assay were thinned out.

Variants of B1 are the subject of the series. As to the kind of experiment: yeast fitness relative to wild type (ratio to wild type); higher = fitter; tRNA-Arg(CCU), competitive growth, 37 C, YPD. The essentials:
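Gene amplicons from the start population and from each of six end populations were read by 100-nucleotide paired-end sequencing. Those end populations came from pooled Saccharomyces cerevisiae strains carrying tRNA-Arg(CCU) gene variants at the native locus, competed in YPD at 37°C for 24 hours. Fitness relative to wild type was worked out from changes in genotype frequencies. Genotypes needed ≥ 100 starting reads, and estimates < 0.5 were set to 0.5.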
For the variant U8A G25A C33G A42G G50A, the yeast fitness was no more than 0.5.

As to U8C A21U U32A C55G U59C, the yeast fitness was no more than 0.5.

Take U8C A65U: the yeast fitness was determined as 0.957.

In the case of U8A C55G, the yeast fitness is no more than 0.5.

In the case of U8A C55U, the yeast fitness is no more than 0.5.

As for U8A G18C C24A C27U U32C U54G C55U, the yeast fitness is no more than 0.5.

As to U8A G18C G25C C60U U64A, the yeast fitness was no more than 0.5.

U8A G18C C66U: the yeast fitness was no more than 0.5.

U8C A15U U16A U26A: the yeast fitness was no more than 0.5.

Consider U8C A14C C31U, for which the yeast fitness is no more than 0.5.

In the case of U8A G56A, the yeast fitness stood at 0.701.

U8C C22G C49U: the yeast fitness amounted to 0.726.

Consider U8A U16G, for which the yeast fitness came out at 0.628.

As for U8A G18C, the yeast fitness is no more than 0.5.

Take U8A U32G A37G U54G G56A: the yeast fitness is no more than 0.5.

U8A C29A G39A: the yeast fitness is no more than 0.5.

As for U8C A36C G41A G68A A69C, the yeast fitness was no more than 0.5.

With U8A G39C, the yeast fitness came out at 0.555.

On to U8C A40U A45G, for which the yeast fitness was 0.527.

On to U8C A14G G23U A65C, for which the yeast fitness is no more than 0.5.

U8C C22A A36C G63C: the yeast fitness is no more than 0.5.

Consider U8A C24A U28A G58A, for which the yeast fitness is 0.584.

For the variant U8C C22A C33G G39C C46U G52A C66U, the yeast fitness was no more than 0.5.

On to U8C A14C C30G, for which the yeast fitness is no more than 0.5.

U8A C30G C61A: the yeast fitness is no more than 0.5.

In the case of U8C A37G G38C G51A, the yeast fitness is no more than 0.5.

Turning to U8A G38C, the yeast fitness worked out at 0.647.

Take U8A G17A U32A A43G: the yeast fitness was no more than 0.5.

Turning to U8A G12A C33U A37G C62A, the yeast fitness was no more than 0.5.

For U8C A15C U32A A70C, the yeast fitness was no more than 0.5.

For the variant U8C C24G G38C A57U, the yeast fitness was no more than 0.5.

For the variant U8C A20G C27U C30U A42G C60A, the yeast fitness turned out to be 0.711.

With U8A G51C, the yeast fitness turned out to be 0.534.

Take U8A C30U C46A U54A A57G: the yeast fitness was no more than 0.5.

For U8A G25C C31G, the yeast fitness is no more than 0.5.

For the variant U8C A14G G23A, the yeast fitness is no more than 0.5.

Regarding U8A G44C A57U C62U, the yeast fitness is no more than 0.5.

Consider U8C C11G G18C C49A A70C, for which the yeast fitness was no more than 0.5.

For U8C A14U C49A, the yeast fitness was no more than 0.5.

Turning to U8C C27A G52A, the yeast fitness is no more than 0.5.

In the case of U8C C11U G23A C31U A45C G48A G67A, the yeast fitness was no more than 0.5.

For the variant U8A U26A C29A A65C, the yeast fitness came out at 0.761.

As for U8C C22A C29G G44A U64G, the yeast fitness was no more than 0.5.

Take U8C A14G C27U U32A: the yeast fitness was no more than 0.5.

As for U8A C29G U32C, the yeast fitness is no more than 0.5.

Consider U8C C11G A69U, for which the yeast fitness is no more than 0.5.

Turning to U8A C27U A42G C62G G68A, the yeast fitness is no more than 0.5.

Turning to U8A G12A A45C, the yeast fitness was no more than 0.5.

As to U8A G23C, the yeast fitness was no more than 0.5.

U8A G39C A65G: the yeast fitness is no more than 0.5.

On to U8C A14U C34G C46A C62U A69C, for which the yeast fitness was no more than 0.5.

Regarding U8C A45C C62G A65C, the yeast fitness was no more than 0.5.

For the variant U8C C22A U47A, the yeast fitness is no more than 0.5.

Turning to U8C C24G U26C, the yeast fitness was no more than 0.5.

As to U8A G23A C30U U35C, the yeast fitness was no more than 0.5.

With U8C A21U A69U, the yeast fitness worked out at 0.527.

In the case of U8A U26A C29A C62U, the yeast fitness came to 0.537.

As to U8A G18C A36U C66U, the yeast fitness was found to be 0.505.

In the case of U8A C30A, the yeast fitness turned out to be 0.604.

For the variant U8C A42G C55A, the yeast fitness was no more than 0.5.

For the variant U8C C22G, the yeast fitness worked out at 0.935.

With U8C A36U G38A A45U C49U C61G, the yeast fitness was no more than 0.5.

For U8A U19G C24G U32A, the yeast fitness is no more than 0.5.

As to U8C A20U A21U U26G C31A A45U, the yeast fitness came out at 0.54.

Regarding U8A C31U, the yeast fitness came out at 0.631.

As to U8A C29U C62U A70U, the yeast fitness is no more than 0.5.

For U8C C11G G25A C60A C62U G68C, the yeast fitness is no more than 0.5.

Regarding U8A C29G C62G, the yeast fitness was 0.576.

Take U8A U19C G48C U59A C66U: the yeast fitness amounted to 0.671.

On to U8A U32C, for which the yeast fitness is 0.648.

U8C A45C G56A: the yeast fitness stood at 0.798.

Regarding U8A C49U, the yeast fitness worked out at 0.779.

Consider U8A G56U G67A A70C, for which the yeast fitness is no more than 0.5.

For the variant U8C A21U G39C G50A, the yeast fitness was no more than 0.5.

With U8A U47G G56A, the yeast fitness was no more than 0.5.

For U8A U35A A36G A57C, the yeast fitness was no more than 0.5.

With U8C A36C G67C, the yeast fitness was no more than 0.5.

Turning to U8C A20C A21C A36U A45C, the yeast fitness was no more than 0.5.

As for U8A C60U, the yeast fitness was 0.551.

Take U8A G67U: the yeast fitness is 0.636.

Consider U8A G67C, for which the yeast fitness is 0.736.

With U8C A36U G38A A65C, the yeast fitness came out at 0.579.

Turning to U8A G18A A69C, the yeast fitness is no more than 0.5.

Turning to U8A C30U A40U G52C, the yeast fitness is no more than 0.5.

In the case of U8A G18C G25C C60U C61A, the yeast fitness was no more than 0.5.

For the variant U8C A21U C24U U32A C55G, the yeast fitness is no more than 0.5.

In the case of U8A G12C G17A C33U A40G G41C, the yeast fitness is no more than 0.5.

Take U8C A45C A65C: the yeast fitness was no more than 0.5.

Regarding U8A C31A C61U, the yeast fitness is no more than 0.5.

For U8A G18C G25C A45U C49G, the yeast fitness was no more than 0.5.

In the case of U8A C30G C46A G63A G67A, the yeast fitness was no more than 0.5.

With U8C A37G G38C, the yeast fitness was no more than 0.5.

Regarding U8C C22A C33G G39C U54C, the yeast fitness is no more than 0.5.

Turning to U8C C11G A15U A20G A21G G38C C60G, the yeast fitness amounted to 0.568.

Turning to U8C A14U C30A, the yeast fitness was no more than 0.5.

Turning to U8A G18C C27U G51C C55A C62U A65U G68A A69U, the yeast fitness was no more than 0.5.

With U8A U13A A14C U16A, the yeast fitness is no more than 0.5.

With U8A G52A G56U, the yeast fitness was no more than 0.5.

For U8A C29U G51C G67A, the yeast fitness stood at 0.536.

In the case of U8C A15U G25A C34G U54A, the yeast fitness is no more than 0.5.

For U8A U64G, the yeast fitness came to 0.554.

Regarding U8A C33U A36U A70G, the yeast fitness was no more than 0.5.

As to U8A G17A U26C C29G U35A A42G A69U, the yeast fitness was no more than 0.5.

As for U8C A20C C22A C24U, the yeast fitness is no more than 0.5.

U8C A70U: the yeast fitness was determined as 0.994.

U8C A37C C49G: the yeast fitness is no more than 0.5.

Take U8C C27A A36U A37U: the yeast fitness was no more than 0.5.

Take U8C A45G C49A: the yeast fitness was found to be 0.574.

As for U8A U13C, the yeast fitness amounted to 0.747.

On to U8C A20C, for which the yeast fitness turned out to be 0.985.

U8C A20G: the yeast fitness is 0.941.

With U8C A20U, the yeast fitness was determined as 0.92.

For U8C C11U A36U, the yeast fitness is no more than 0.5.

In the case of U8C A15U G25A C34G U54A A65U, the yeast fitness is 0.541.

As for U8A C27U A40G C49U C55G, the yeast fitness was determined as 0.554.

With U8A G18A C30A U32A U35G G67A, the yeast fitness is 0.527.

As to U8A C34U A36G A45U U64A, the yeast fitness was no more than 0.5.

Regarding U8A G9A C24U U53C C60G, the yeast fitness is no more than 0.5.

With U8C A15U, the yeast fitness worked out at 0.849.

As to U8C C11A A15C C49U A57G C61U, the yeast fitness was no more than 0.5.

Consider U8A C29G C60U G67A A69U, for which the yeast fitness was no more than 0.5.

As to U8C C22U C31U, the yeast fitness turned out to be 0.54.

Take U8A C61U G63C A65G: the yeast fitness was no more than 0.5.

In the case of U8A U28C C61A G67C, the yeast fitness was no more than 0.5.

Regarding U8A U19C, the yeast fitness came to 0.805.

Regarding U8C A15U C22G C31U A57C U64A G68A, the yeast fitness was no more than 0.5.

On to U8C A15G C61U, for which the yeast fitness stood at 0.628.

Turning to U8C A20U U28A C62U G67U, the yeast fitness was no more than 0.5.

With U8A G23C G56U A65U, the yeast fitness is no more than 0.5.

With U8A G10C C27A G48A, the yeast fitness was no more than 0.5.

Regarding U8A U26G C46G, the yeast fitness is no more than 0.5.

For U8A C34A A45C A65C, the yeast fitness worked out at 0.718.

On to U8A G58A G67U, for which the yeast fitness is 0.618.

With U8A U16A C27G U59C C61U, the yeast fitness was no more than 0.5.

U8A G44C C62U: the yeast fitness was no more than 0.5.

For U8C C24G G25A A43G, the yeast fitness was no more than 0.5.

For the variant U8C A14C G50A A57C, the yeast fitness is no more than 0.5.

Consider U8A C29A U47C, for which the yeast fitness was no more than 0.5.

Take U8C C11A U19G A36G U54C A69C: the yeast fitness was no more than 0.5.

Turning to U8A C61U, the yeast fitness was found to be 0.718.

Consider U8A C29U, for which the yeast fitness is 0.692.

As to U8C A14G C49U C61U, the yeast fitness is no more than 0.5.

In the case of U8C C11U U16G A21C C31G G39A G56C, the yeast fitness is no more than 0.5.

For the variant U8A U13A A14C U16C G67A, the yeast fitness is no more than 0.5.

In the case of U8A G58C, the yeast fitness was 0.764.

Regarding U8A G17A C24U A69C, the yeast fitness is 0.693.

Take U8C A14C: the yeast fitness was 0.66.

As to U8C A14G, the yeast fitness turned out to be 0.934.

U8A C33U A65U: the yeast fitness came out at 0.502.

In the case of U8A C33U A65G, the yeast fitness was no more than 0.5.

In the case of U8C A42U G63A A70G, the yeast fitness was no more than 0.5.

With U8A G18A G25A C33U G51A G56A C66U, the yeast fitness is no more than 0.5.

For the variant U8A G38A U54A, the yeast fitness is no more than 0.5.

On to U8C C24U A45G C46G C55G, for which the yeast fitness is no more than 0.5.

For U8A C24A C30U G48C, the yeast fitness is no more than 0.5.

Turning to U8C A20G C66A, the yeast fitness is no more than 0.5.

Consider U8C A21G C46U C62U, for which the yeast fitness was 0.699.

Take U8A C66G: the yeast fitness turned out to be 0.582.

On to U8A C66U, for which the yeast fitness was 0.775.

With U8A U16G C31U C34A A37U G41C, the yeast fitness is 0.525.

Turning to U8A U26C G39C A43G, the yeast fitness is no more than 0.5.

Take U8A U26G C29A C46U G58A G63A: the yeast fitness is no more than 0.5.

U8A C27U A40G C55U A57U: the yeast fitness is no more than 0.5.

For the variant U8A G50A A69U, the yeast fitness was 0.589.

For the variant U8C C22G U28A C33G A57C, the yeast fitness is no more than 0.5.

In the case of U8C C24G G67U, the yeast fitness was no more than 0.5.

Regarding U8A G9A U19G C24G, the yeast fitness was found to be 0.551.
